A short description of assay [1]: Antiinflammatory activity in human neutrophils assessed as inhibition of fMet-Leu-Phe/Cytochalasin B-induced superoxide anion generation. Format: functional, cell-based. Conditions: Neutrophil. In a few lines:
(§1)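 Neutrophils isolated from venous blood of healthy adult volunteers (20–28 years) by dextran sedimentation, Ficoll Hypaque centrifugation and hypotonic erythrocyte lysis, >98% viable, held in Ca2+-free HBSS pH 7.4 at 4 °C. Cells given 0.5 mg/mL ferricytochrome c and 1 mM Ca2+, 37 °C 2 min, drug 5 min, cytochalasin B 1 µg/mL 3 min, then fMLP 100 nM 10 min. SOD-inhibitable (100 U/mL) reduction at 550 nm; n = 4.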

Assay [2] can be described thus: Antiinflammatory activity in human neutrophils assessed as inhibition of fMet-Leu-Phe/Cytochalasin B-induced elastase release. To be noted: Neutrophil. It counts as functional, cell-based. In a few lines:
(§2)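 Human volunteer neutrophils (6 × 10^5/mL) prepared by dextran sedimentation, Ficoll Hypaque gradient and hypotonic lysis, kept in Ca2+-free HBSS pH 7.4 at 4 °C. Elastase substrate MeO-Suc-Ala-Ala-Pro-Val-p-nitroanilide 100 µM added; cells equilibrated 2 min at 37 °C, drug 5 min, then fMLP 100 nM/cytochalasin B 0.5 µg/mL stimulation. Absorbance at 405 nm monitored continuously; n = 4.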

Assay [3] can be described thus: Antiinflammatory activity in human neutrophils assessed as inhibition of fMet-Leu-Phe/Cytochalasin B-induced elastase release at 10 ug/mL. It counts as functional, cell-based. Conditions: Neutrophil. In a few lines:
as §2

Assay [4] is described as follows: Antiinflammatory activity in human neutrophils assessed as inhibition of fMet-Leu-Phe/Cytochalasin B-induced superoxide anion generation at 10 ug/mL. It counts as functional. To be noted: Neutrophil. In a few lines: as §1
The test system of assay [5] is Neutrophil. The assay can be described thus: Antiinflammatory activity in human neutrophils assessed as inhibition of superoxide anion generation at 10 ug/mL. Format: functional, cell-based. In a few lines:
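Healthy-volunteer neutrophils (dextran/Ficoll isolation, Ca2+-free HBSS pH 7.4) supplemented with 0.5 mg/mL ferricytochrome c and 1 mM Ca2+. Equilibrated 2 min at 37 °C, drug 5 min, cytochalasin B 1 µg/mL 3 min, then fMLP 100 nM 10 min. SOD-inhibitable ferricytochrome c reduction read at 550 nm with stirring, difference ± SOD (100 U/mL). Percent inhibition, n = 4.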

Assay [6] has as its system Neutrophil. The assay is described as follows: Antiinflammatory activity in human neutrophils assessed as inhibition of elastase release at 10 ug/mL. Format: functional, cell-based. In a few lines:
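Neutrophils from venous blood of healthy adult volunteers, isolated by dextran sedimentation, Ficoll Hypaque centrifugation and hypotonic erythrocyte lysis, kept in Ca2+-free HBSS pH 7.4 at 4 °C. Cells (6 × 10^5/mL) with MeO-Suc-Ala-Ala-Pro-Val-p-nitroanilide (100 µM), 2 min at 37 °C, drug 5 min, then fMLP (100 nM)/cytochalasin B (0.5 µg/mL). A405 monitored continuously. Percent inhibition, mean ± SEM, n = 4.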

pIC50: −log10 of the molar value. Values after ≈ are worked out from the molar mass of the structure shown. Active and inactive are the calls of the source. No cut-off for these calls is given here.

As to `CC(C)=CCC/C(C)=C/COc1cc(O)c(C(=O)CO)c(O)c1`, the half-inhibitory concentration (IC50) (usually the concentration that inhibits the measured activity by half) in assay [1] was 3.75 µg/mL; in assay [2], 0.91 µg/mL (≈ 2.84 µM). Take `CC(=O)c1c(O)cc(OC/C=C(\C)CCC=C(C)C)c(C(=O)O)c1O`: the 50% inhibitory concentration (IC50) in assay [1] came to 6.62 µg/mL; in assay [2], 5.79 µg/mL (≈ 16.6 µM).

For `COc1cc(O)c2c(=O)c(OC)c(-c3ccc(OC)c(OC)c3)oc2c1` [RETUSIN], the IC50 is 1.43 µg/mL in assay [1] and 1.69 µg/mL (≈ 4.72 µM) in assay [2].

Regarding `COc1cc(O)c2c(=O)c(OC)c(-c3ccc(O)c(OC)c3)oc2c1` [PACHYPODOL], the IC50 in assay [1] was found to be 1 µg/mL; in assay [2], 0.99 µg/mL (≈ 2.88 µM). With `CC(=O)c1c(O)cc(OC/C=C(\C)CCC=C(C)C)c2c1OC(C)(C)[C@H](O)C2`, the inhibition (in general, how much of the control response was suppressed) at 10 µg/mL was 28.7% in assay [3] and 30.6% in assay [4]. On to `CC(=O)c1c(O)cc(OC/C=C(\C)CCC=C(C)C)c2c1OC(C)(C)C=C2`, for which the values for the inhibition at 10 µg/mL in assay [3] and in assay [4] were 27.4% and 21.4%, respectively. In the case of `CC[C@H](CC[C@@H](C)[C@H]1CC[C@H]2[C@@H]3C(=O)C=C4C[C@@H](O)CC[C@]4(C)[C@H]3CC[C@]12C)C(C)C`, the inhibition at 10 µg/mL in assay [3] amounted to 7.48%; in assay [4] it was 22.6%. Turning to `CC(C)=CCC/C(C)=C/COc1cc(O)cc(O)c1C(=O)CO`, the IC50 in assay [1] came to 0.73 µg/mL; in assay [2], 0.6 µg/mL (≈ 1.87 µM). Turning to `CC(=O)c1c(O)cc(O)cc1OC/C=C(\C)CCC=C(C)C`, the outcome in assay [5] and in assay [6] was Active. In the case of `CC(=O)c1c(O)cc(OC/C=C(\C)CCC=C(C)C)c2c1OC(C)(CCC=C(C)C)C=C2` (stereo unspecified), the results for the inhibition at 10 µg/mL in assay [3] and in assay [4] were 26.6% and 23.2%, respectively. Regarding `O=S(=O)(F)Cc1ccccc1` [PHENYLMETHYLSULFONYLFLUORIDE], the negative logarithm of the IC50 (pIC50) (in general, the IC50 on a negative log10 scale, so that one unit is a factor of ten) in assay [3] was 4.45. Take `COc1cc(O)c2c(=O)c(OC)c(-c3ccc(O)cc3)oc2c1` [KUMATAKENIN]: the figures for the IC50 in assay [1] and in assay [2] were 1.2 µg/mL and 0.7 µg/mL (≈ 2.23 µM), respectively. For `CC(=O)c1c(OC/C=C(\C)CCC=C(C)C)cc(O)c(C(=O)O)c1O`, the inhibition at 10 µg/mL in assay [3] was 46.1%. In assay [1], the IC50 was 8.02 µg/mL. Regarding `c1ccc2c(c1)[I+]c1ccccc1-2` [DIPHENYLENEIODONIUM], the negative-log IC50 (pIC50) in assay [1] was 6.28.

These data come from ChEMBL document CHEMBL1143073, “Benzoic acid derivatives, acetophenones, and anti-inflammatory constituents from Melicope semecarpifolia” (J Nat Prod, 2008).
